SMILES strings stand for the structures.

This series in a line: Toxicity liver stage against HepG2, at 10uM. The format is cell-based. Set-up: test concentration 10 uM, cell line HepG2-A16-CD81EGFP. The settings on record: human, HepG2-A16-CD81EGFP cells; read-out: INHIBITION
The method in brief: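 Uninfected HepG2-A16-CD81EGFP cells, 3 × 10^3 per well, 1536-well, plated on prespotted compound at 10 μM final, parasite-free screening media added to match infected plates; puromycin 10 μM positive, DMSO 0.5% negative; run in parallel with 48 h PbLuc assay at 37 °C, 5% CO2; viability by CellTiter-Glo luminescence, normalized to controls.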
`Cc1oc(-c2nc(C#N)c(NC(C)C)o2)cc1S(=O)(=O)N1CCCC1`: the cytotoxicity at 10 µM came out at 5.61%.

With `Cc1ccc(-c2csc3c(=O)[nH]c(N4CCCC(C(N)=O)C4)nc23)cc1` (stereo unspecified), the cytotoxicity at 10 µM is -3.09%.

Consider `O=C1NCC[C@]12CN(Cc1ccsc1)C[C@H]2c1ccccc1`, for which the cytotoxicity at 10 µM is -142%.

With `CCN1CCN(C)C2(CCN(Cc3ccsc3)CC2)C1=O`, the cytotoxicity at 10 µM worked out at 0.317%.

`COCCCn1ccc(NC2CCOCC2)n1`: the cytotoxicity at 10 µM amounted to 3.31%.

On to `CCc1nnc(CN(CC)C(=O)C2CC(=O)N(C(C)(C)C)C2)o1` (stereo unspecified), for which the cytotoxicity at 10 µM was determined as 1.56%.

With `CSCCC(=O)N(C/C=C/c1ccccc1)CCO`, the cytotoxicity at 10 µM was -4.47%.

In the case of `CCOc1ccc(N2CCCN=C2NC(=O)c2cccc(C)c2)cc1`, the cytotoxicity at 10 µM came to 1.61%.

`COc1cc(CNc2nncs2)cc(OC)c1OC`: the cytotoxicity at 10 µM worked out at 18.7%.

Consider `Cc1nc(CN2CCCC(NCCc3ccccc3Cl)C2)no1` (stereo unspecified), for which the cytotoxicity at 10 µM was -11.8%.

`COc1ccc(CNC2CCc3ncnn3C2)cc1OCCCC#N` (stereo unspecified): the cytotoxicity at 10 µM was -5.45%.

With `Cc1cncc(C(=O)N2CCCC(C(=O)CCc3ccccc3)C2)c1` (stereo unspecified), the cytotoxicity at 10 µM is -10.1%.

For `CC(C)c1cc(NC(=O)c2ccc([S+]([O-])C(C)C)cc2)[nH]n1` (stereo unspecified), the cytotoxicity at 10 µM was -7.52%.

For `CC1c2ncc(Cn3cncn3)n2CCN1C1CCOCC1` (stereo unspecified), the cytotoxicity at 10 µM came to 4.28%.

As for `O=C(c1ccccc1F)N1C[C@@H]2COC[C@]2(COCc2cccnc2)C1`, the cytotoxicity at 10 µM is 6.27%.

Turning to `Cc1ccc(-n2c(C)nnc2SCC(O)COCc2ccco2)cc1` (stereo unspecified), the cytotoxicity at 10 µM was -11.6%.

As to `Cc1csc(N2CCN(C(=O)C3(C#N)CCCC3)CC2)n1`, the cytotoxicity at 10 µM is -12.6%.

Take `CC(C)(C)C(O)CN1CCN(C(=O)c2ccc3c(c2)COC3)CC1` (stereo unspecified): the cytotoxicity at 10 µM was -2.42%.

Take `O=C(C1CC1)N1CC2(CCN(CC3CC3)CC2)c2cc(F)ccc21`: the cytotoxicity at 10 µM was 0.64%.

With `CN1CCCN(C(=O)c2nc3c(s2)CCCN3CC2CC2)CC1`, the cytotoxicity at 10 µM amounted to 10%.

Take `O=C(c1ccnnc1)N1CC[C@H]2[C@H]1CCN2S(=O)(=O)C1CC1`: the cytotoxicity at 10 µM was -143%.

In the case of `CCOCC(O)CN1CCN(C(=O)Cc2ccc3c(c2)CCO3)CC1` (stereo unspecified), the cytotoxicity at 10 µM is -18.5%.

Consider `CCC1CN(Cc2ccccc2)CCN1Cc1nnc(C2CCC2)o1` (stereo unspecified), for which the cytotoxicity at 10 µM is -11.2%.

For `O=C(c1cccc(CN2CCCC2)c1)N1CCCC(n2cncn2)C1` (stereo unspecified), the cytotoxicity at 10 µM was -11.9%.

Regarding `Nc1cc2c(nn1)CCN(C(=O)C1CCc3ccccc31)C2` (stereo unspecified), the cytotoxicity at 10 µM was -6.58%.

Regarding `NC(=O)C1CCN(C(=O)c2ccc(OCc3cscn3)cc2)CC1`, the cytotoxicity at 10 µM was -10.6%.

As to `CNC(=O)[C@@H]1[C@@H](c2ccccc2)CN2CCN(Cc3ccccn3)C[C@H]12`, the cytotoxicity at 10 µM was 8.76%.

As for `CC1(C)CN(CC(F)(F)F)CCN1CC(=O)NC1CCCC1`, the cytotoxicity at 10 µM was determined as 10.4%.

As to `Cc1cc(C)cc(C(=O)NCCS(=O)(=O)N2CCSCC2)c1`, the cytotoxicity at 10 µM was -12.5%.

For `Cc1cc(N(C)C)cc(C2CCN(S(=O)(=O)c3cccnc3)C2)n1` (stereo unspecified), the cytotoxicity at 10 µM stood at 4.26%.

With `COc1cccnc1NC(=O)COC1CCCC1`, the cytotoxicity at 10 µM came out at 8.06%.

On to `Cc1ncsc1CN1C[C@@H]2CN(Cc3cccnc3)CCO[C@@H]2C1`, for which the cytotoxicity at 10 µM turned out to be 5.05%.

As to `O=C(CSc1ccc2c(c1)OCCO2)NS(=O)(=O)c1cccs1`, the cytotoxicity at 10 µM is -3.13%.

For the compound `CN(C)C(C(=O)N1CCSCC1)c1ccccc1F` (stereo unspecified), the cytotoxicity at 10 µM came to 0.32%.

For the compound `CC(C)c1ccn(C2(C(=O)O)CCN(c3cc(C(N)=O)ccn3)CC2)n1`, the cytotoxicity at 10 µM is 1.71%.

For `CCc1noc(C(C)N(C)CC(=O)Nc2ccc(Cl)c(C(F)(F)F)c2)n1` (stereo unspecified), the cytotoxicity at 10 µM came out at 50.1%.

With `O=C1CO[C@@H]2CN(Cc3cccs3)C[C@H]2N1CC1CC1`, the cytotoxicity at 10 µM is -2.32%.

For `O=C(c1cccc(C2CCNC2)c1)N1CCC(N2CCC(O)CC2)CC1` (stereo unspecified), the cytotoxicity at 10 µM is 2.18%.

In the case of `CCN(CC)S(=O)(=O)NC1CCN(c2ccc(OC)cc2)CC1`, the cytotoxicity at 10 µM was found to be 3.38%.

As to `Cc1ccc(CN2CCO[C@@H]3[C@@H](OCc4cccnc4)CC[C@@H]32)o1`, the cytotoxicity at 10 µM worked out at 8.37%.

For `O=C(O)c1c(-c2cncnc2)ncc2c1CCN(CC1CCOC1)C2` (stereo unspecified), the cytotoxicity at 10 µM is -102%.

Consider `CC1CCCCN1C(=O)c1ccc2c(c1)OCCCO2` (stereo unspecified), for which the cytotoxicity at 10 µM was 9.62%.

`CN(C)C(=O)N1CCc2onc(C(=O)Nc3cccnc3)c2C1`: the cytotoxicity at 10 µM worked out at 4.85%.

Turning to `COc1ccc(CN2C[C@@H](O)[C@](O)(CNC(=O)c3ccccn3)C2)cc1`, the cytotoxicity at 10 µM worked out at 8.46%.

As for `Cc1cnn(CCNCC(=O)Nc2ccc(Cl)cn2)c1`, the cytotoxicity at 10 µM was found to be 1.93%.

Regarding `COc1cccc(C(C(=O)O)N2CCC(Cn3cccn3)CC2)c1OC` (stereo unspecified), the cytotoxicity at 10 µM is -1.77%.

For the compound `Cc1nn(C)c(C)c1OCC(=O)N1CCCCC1`, the cytotoxicity at 10 µM was found to be 2.23%.

With `O=C(NCCCOc1cccnc1)c1cn(CCc2ccccc2)nn1`, the cytotoxicity at 10 µM was -0.977%.

Turning to `Cc1cnn(CCNC(C)c2nnc(-c3ccccc3)o2)c1` (stereo unspecified), the cytotoxicity at 10 µM is -2.4%.

Consider `Cc1nc(N(C)C)nc(N(C)CCc2ccncc2)c1C`, for which the cytotoxicity at 10 µM was determined as 1.37%.

Regarding `COc1cccc(CN2CCN3C(=O)NC[C@H]3C2)n1`, the cytotoxicity at 10 µM is -1.45%.

As to `COc1ccccc1OCC(=O)NCC(C)(O)c1ccccc1` (stereo unspecified), the cytotoxicity at 10 µM is -5.37%.

With `CCC(=O)N1CCC(Cc2ccccc2-c2ccccc2)(C(N)=O)C1` (stereo unspecified), the cytotoxicity at 10 µM is -0.105%.

In the case of `N#Cc1ccc(OC[C@]23COC[C@H]2CN(Cc2ccoc2)C3)nc1`, the cytotoxicity at 10 µM was -0.762%.

For the compound `COc1ccc2c(c1)CC(NCCCn1nc(C)nc1C)CC2` (stereo unspecified), the cytotoxicity at 10 µM is -3.27%.

Regarding `Cc1cc(C)n(C2CN(CC(=O)N(C)Cc3cnn(C)c3)C2)n1`, the cytotoxicity at 10 µM is -5.85%.

Take `CCc1ncc(C(=O)N(C)CCc2nc3cc(OC)ccc3[nH]2)cn1`: the cytotoxicity at 10 µM is -47.4%.

Regarding `COc1cccc(-n2nnc(C(=O)N3CCOC(C)C3)c2C)c1` (stereo unspecified), the cytotoxicity at 10 µM was -9.95%.

For the compound `Cc1ccccc1C(C)NC(=O)CN1CCN(Cc2ccc(Cl)s2)CC1` (stereo unspecified), the cytotoxicity at 10 µM turned out to be 10.8%.

Consider `CC(Cn1cccn1)NC(=O)N1CCN(Cc2cccnc2)CC1` (stereo unspecified), for which the cytotoxicity at 10 µM was -18.2%.

Turning to `CC1CCCN(Cc2coc(-c3cccc(F)c3)n2)C1` (stereo unspecified), the cytotoxicity at 10 µM was -16.7%.

In the case of `COc1cc(CCC(=O)NC(C)C)ccc1OCC(F)(F)F`, the cytotoxicity at 10 µM was -4.24%.

Turning to `Cc1nn(C)cc1CN(Cc1ccccn1)Cc1ccccc1Cl`, the cytotoxicity at 10 µM turned out to be 1.2%.

Take `COCCNS(=O)(=O)c1cccc2c1CN(C(=O)c1ccoc1)CC2`: the cytotoxicity at 10 µM is -3.88%.

As to `Oc1nnc(-c2ccccc2)c2sc(N3CCCCC3)nc12`, the cytotoxicity at 10 µM was -1.81%.

With `CCCn1ccnc1-c1cccc(NC(=O)C2CCCOC2)c1` (stereo unspecified), the cytotoxicity at 10 µM is -2.43%.

`Cc1nc(C)n(CC2CCCN(CCC(=O)Nc3cc(C)on3)C2)n1` (stereo unspecified): the cytotoxicity at 10 µM is -1.68%.

`O=C1CNc2ncnc(Nc3cnn(Cc4ccccc4F)c3)c2N1`: the cytotoxicity at 10 µM is 2.27%.

Take `COc1ccc(-c2cc(C3CCNCC3)ccn2)cc1`: the cytotoxicity at 10 µM was found to be 0.288%.

With `Cc1nn(C)c(C)c1C1COCCN1C(=O)Cc1cccc(F)c1` (stereo unspecified), the cytotoxicity at 10 µM was -11%.

Take `Cc1ccc(C)c(NC(=O)c2cc(S(=O)(=O)N3CCSCC3)c[nH]2)c1`: the cytotoxicity at 10 µM was -0.185%.

(Values after ChEMBL document CHEMBL4513216, “Probing the Open Global Health Chemical Diversity Library for Multistage-Active Starting Points for Next-Generation Antimalarials” (ACS Infect Dis, 2020).)
